Measured values collected from several papers.
Each line is one published result; the experiments were not run side by side.
Cell line: HepG2
Effect on: cell growth or viability

SMILES	test	conditions	measurement	value
CNc1cccc2cc(C(=O)NCCc3cccc(C(=O)O)c3)c(=O)[nH]c12	CCK-8	50 µM, 48 h	cell death	15%
COC1=CC(c2ccc[nH]2)=NC1=Cc1ccc(CCCCCCCCCCO)[nH]1	–	–	IC50	11.4 µM
COc1ccc2c(c1)c1c(n2CO)CN2CCc3cc(OC)c(OCC(F)(F)F)cc3C2C1 (centres unmarked)	–	5 µM, 24 h	viability	102%
CCCCCCn1c(-c2cccc(Cl)c2)n[nH]c1=S	resazurin	1 µM, 24 h	viability	87%
COc1cc2[nH]c(C)c(-c3ccc(Oc4cccc(OC(F)(F)F)c4)cc3)c(=O)c2cc1Cl	resazurin	–	IC50	> 10 µM
CC(C)(C)CC(C)(C)Nc1c(-c2cccc(C#N)c2)nc2ncccn12	MTT	25 µM, 48 h	viability	74.5%
CNc1cccc2cc(C(=O)NCc3ccc(C(=O)O)cc3)c(=O)[nH]c12	CCK-8	50 µM, 48 h	cell death	18%
COc1cc2c(cc1OCc1ccccc1F)C1Cc3c(n(CO)c4ccccc34)CN1CC2 (centres unmarked)	–	10 µM, 24 h	viability	109%
COC1=CC(c2ccc[nH]2)=NC1=Cc1ccc(CCCCCCCCCCCCO)[nH]1	–	–	IC50	6.18 µM
C/C=C(/C)C(=O)O[C@@H]1[C@H](OC(C)=O)c2c(ccc3ccc(=O)oc23)OC1(C)C	WST-1	–	IC50	50.9 µM
CC(C)(C)CC(C)(C)Nc1c(-c2ccccc2)nc2ncccn12	MTT	25 µM, 48 h	viability	67.4%
Cc1[nH]c2ccc(F)cc2c(=O)c1-c1ccc(Oc2ccc(OC(F)(F)F)cc2)nc1	resazurin	–	IC50	> 10 µM
OC(c1cc(C(F)(F)F)nc2c(C(F)(F)F)cccc12)C1CCCCN1 (centres unmarked)	–	–	IC50	11 µM
COc1ccc(-c2nc3ncccn3c2NC(C)(C)CC(C)(C)C)cc1O	MTT	25 µM, 48 h	viability	77.7%
COC(=O)[C@]1(O)C[C@@H](O)[C@@H](O)[C@H](OC(=O)/C=C/c2ccc(O)c(O)c2)C1	WST-1	–	IC50	30.9 µM
COC1=CC(c2ccc[nH]2)=NC1=Cc1ccc(CCCCCCCCCCCO)[nH]1	–	–	IC50	11.4 µM
COc1ccc(CCN2CCC(Nc3nc4ccccc4n3Cc3ccc(F)cc3)CC2)cc1	resazurin	1 µM, 24 h	viability	113%
COc1ccc2c(c1)c1c(n2CO)CN2CCc3cc(OCc4ccccc4)c(OC)cc3C2C1 (centres unmarked)	–	20 µM, 24 h	viability	88.9%
Cc1[nH]c2ccc(Cl)cc2c(=O)c1-c1ccc(Oc2ccc(OC(F)(F)F)cc2)nc1	resazurin	–	IC50	> 10 µM
COc1ccc2c(c1)c1c(n2CO)CN2CCc3cc(OC)c(OCc4ccc(F)cc4)cc3C2C1 (centres unmarked)	–	5 µM, 24 h	viability	104%
CCCCCCCCCCCCCCCCOP(=O)([O-])OCC[N+](C)(C)C	MTS	24 h	CC50	> 20 µM
CNc1cccc2cc(C(=O)Nc3ccc(C(=O)O)cc3)c(=O)[nH]c12	CCK-8	10 µM, 48 h	cell death	1.5%
COc1cc2[nH]c(C)c(-c3ccc(Oc4ccc(OC(F)(F)F)c(F)c4)cc3)c(=O)c2cc1Cl	resazurin	–	IC50	> 10 µM
